Results of several laboratories.
Lines come from different studies, so protocols differ.
Target: Serine/threonine-protein kinase 3 (STK3, Homo sapiens, UniProt Q13188)
One construct used (Q13188 1-491): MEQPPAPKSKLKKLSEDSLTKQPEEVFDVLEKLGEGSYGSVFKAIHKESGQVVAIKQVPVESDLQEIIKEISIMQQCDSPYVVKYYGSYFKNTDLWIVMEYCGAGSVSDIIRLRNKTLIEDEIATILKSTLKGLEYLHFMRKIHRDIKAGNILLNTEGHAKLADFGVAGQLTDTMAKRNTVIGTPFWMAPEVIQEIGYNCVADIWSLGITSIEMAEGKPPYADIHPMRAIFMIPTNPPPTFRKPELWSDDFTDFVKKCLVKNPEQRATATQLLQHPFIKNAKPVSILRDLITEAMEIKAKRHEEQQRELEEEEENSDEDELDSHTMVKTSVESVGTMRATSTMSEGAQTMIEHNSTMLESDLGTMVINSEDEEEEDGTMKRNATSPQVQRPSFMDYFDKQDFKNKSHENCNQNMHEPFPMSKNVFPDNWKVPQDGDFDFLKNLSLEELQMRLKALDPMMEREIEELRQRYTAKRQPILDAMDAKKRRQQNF

FC(F)(F)Oc1cccc(-c2cnc3ccc(-c4ccncc4)nn23)c1  remaining binding (cell-free assay; competition with immobilised ligand; 5 µM): 58%
C=CC(=O)N1CCC(C(=O)NCC(=O)N2CCN(c3nc(-c4cnc(N)nc4C(F)F)nc(N4CCOCC4)n3)CC2)CC1  remaining binding (binding; competition with immobilised ligand; 1 µM): 97%
Cc1cnc(Nc2ccc(C(=O)N3CCC(N4CCCC4)CC3)cc2)nc1-c1cc2ccccc2s1  remaining binding (binding; competition with immobilised ligand; 1 µM): 75%
CN(C)c1nccc(-c2cnc3ncccn23)n1  remaining binding (binding; 1 µM): 62%
O=C(O)c1cc(-c2ccc(C3CCNCC3)cc2)c2ccc(-c3ccc(C(F)(F)F)cc3)cc2c1  remaining binding (cell-free assay; competition with immobilised ligand; 1 µM): 100%
N[C@@H]1CCN(c2nccc(-c3cnn4ncccc34)n2)C1  remaining binding (binding; 1 µM): 98%
CC(=O)Nc1c(C(C)=O)c(=O)n(C)c2nc(-c3ccc(Cl)cc3Cl)c(-c3ccc(Cl)cc3)cc12  remaining binding (cell-free assay; competition with immobilised ligand; 1 µM): 100%
CNC(=O)[C@@H]1CC[C@@H](n2c(-c3ccc4cnccc4c3)nc3ccc(C(=O)NCc4cccc(C(N)=O)c4)cc32)C1  remaining binding (binding; competition with immobilised ligand; 1 µM): 100%
COc1ccc2c(c1)O[C@@H](c1ccc(OC)c(OC)c1)C[C@H]2NC(=O)C1(c2ccc3c(c2)OC(F)(F)O3)CC1  remaining binding (cell-free assay; competition with immobilised ligand; 1 µM): 96%
c1cnn2ncc(-c3ccnc(N4CCC45COC5)n3)c2c1  remaining binding (binding; 1 µM): 81%
COc1cc(-c2cn(C3CCc4ccccc4N(CC(F)(F)F)C3=O)nn2)ccc1-n1ccc(C)n1 (stereo not shown)  remaining binding (cell-free assay; competition with immobilised ligand; 1 µM): 84%
COc1cnc(Nc2cccc(S(N)(=O)=O)c2)nc1N1CCN(c2ccccc2)C(=O)C1  remaining binding (binding; competition with immobilised ligand; 1 µM): 98%
C[C@H](c1ccc(F)cc1)N(Cc1cccc(C(=O)O)c1)C(=O)c1cnc2ccccc2c1  remaining binding (cell-free assay; competition with immobilised ligand; 1 µM): 100%
O=C(NCC1CCOCC1)c1n[nH]cc1NC(=O)c1c(F)cccc1F  remaining binding (binding; competition with immobilised ligand; 1 µM): 89%
CN(CCCC(F)(F)F)c1nccc(-c2cnn3ncccc23)n1  remaining binding (binding; 1 µM): 100%
CNC(=O)Nc1ccc2c(c1)[C@@]1(CC2)OC(=O)N(CC(=O)N(Cc2ccc(F)cc2)[C@@H](C)C(F)(F)F)C1=O  remaining binding (cell-free assay; competition with immobilised ligand; 1 µM): 97%
C[C@@H]1CCN(c2nccc(-c3cnn4ncccc34)n2)C1  remaining binding (binding; 1 µM): 100%
O=C(NCCCN1CCOCC1)c1ccc(Nc2ncc(Cl)c(-c3ccc(Cl)s3)n2)cc1  remaining binding (binding; competition with immobilised ligand; 1 µM): 12%
F[C@@H]1CCN(c2nccc(-c3cnn4ncccc34)n2)C1  remaining binding (binding; 1 µM): 100%
CN(c1ccnc(CNc2nc(Nc3ccc4c(c3)CC(=O)N4)ncc2C(F)(F)F)n1)S(C)(=O)=O  remaining binding (cell-free assay; competition with immobilised ligand; 1 µM): 46%
CC1CCCN1c1nccc(-c2cnn3ncccc23)n1 (stereo not shown)  remaining binding (binding; 1 µM): 100%
O=C(NCCCN1CCOCC1)c1ccc(Nc2nccc(-c3cc4ccccc4s3)n2)cc1  remaining binding (binding; competition with immobilised ligand; 1 µM): 88%
